Assay results published in ChEMBL document CHEMBL1128590, “erbB-2 oncogene inhibition by geldanamycin derivatives: synthesis, mechanism of action, and structure-activity relationships” (J Med Chem, 1995).
Active and inactive are the calls of the source. The calls are words filed in the database; no cut-off is given here.

Assays:
[1] = system: SK-BR-3; experiment: In vitro inhibition of p185 erbB-2 oncoprotein in human breast cancer SK-BR-3 cells; format: functional, cell-based
Summary of the method: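 Cellular assay with read-out as depletion of p185 erbB-2 protein after drug treatment of the cells. This depletion tracks inhibition of p185 autophosphorylation.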

[2] = system: Mus musculus; experiment: In vivo inhibition of p185 phosphotyrosine in nu/nu nude mice bearing Fisher rat embryo cells transfected with human erbB-2; format: functional; design: concentration or dose not given beside the values
[3] = system: Mus musculus; experiment: In vivo inhibition of p185 phosphotyrosine in nu/nu nude mice bearing Fisher rat embryo cells transfected with human erbB-2 (inactive); format: functional, organism-based

| Structure (SMILES) | IC50 [1] | Inhibition [2] | inhibition [3] |
| --- | --- | --- | --- |
| CO[C@H]1/C=C\C=C(/C)C(=O)N(CC(=O)c2ccccc2)C2=CC(=O)C(N)=C(C[C@@H](C)C[C@H](OC)[C@H](O)[C@@H](C)/C=C(\C)[C@@H]1OC(N)=O)C2=O | 0.3 µM |  |  |
| COC(=O)/C(C)=C\C=C\[C@H](OC)[C@@H](OC(N)=O)/C(C)=C/[C@H](C)[C@@H](O)[C@H](C[C@H](C)CC1=C(N2CCC2)C(O)=CC(=N)C1=O)OC | > 3.2 µM |  |  |
| C=CCNC1=C2C[C@@H](C)C[C@H](OC)[C@H](O)[C@@H](C)/C=C(\C)[C@H](OC(N)=O)[C@@H](OC)/C=C\C=C(/C)C(=O)NC(=CC1=O)C2=O [TANESPIMYCIN] |  | 56% |  |
| C=CCNC1=C2C[C@@H](C)C[C@H](OC)[C@H](OC(=O)NS(=O)(=O)NC(C)C)[C@@H](C)/C=C(\C)[C@H](OC(N)=O)[C@@H](OC)/C=C\C=C(/C)C(=O)NC(=CC1=O)C2=O | 1.07 µM |  |  |
| CO[C@H]1/C=C\C=C(/C)C(=O)NC2=CC(=O)C(NC3CCC3)=C(C[C@@H](C)C[C@H](OC)[C@H](O)[C@@H](C)/C=C(\C)C1=O)C2=O | > 3.7 µM |  |  |
| CNC1=C2C[C@@H](C)C[C@H](OC)[C@H](NCc3ccccc3)[C@@H](C)/C=C(\C)[C@H](OC(N)=O)[C@@H](OC)/C=C\C=C(/C)C(=O)NC(=CC1=O)C2=O | 0.85 µM |  |  |
| CO[C@H]1/C=C\C=C(/C)C(=O)NC2=CC(=O)C(NC(C)C)=C(C[C@@H](C)C[C@H](OC)[C@H](O)[C@@H](C)/C=C(\C)[C@@H]1OC(N)=O)C2=O |  | 87% |  |
| COC1=C2C[C@@H](C)C[C@H](OC)[C@H](O)[C@@H](C)/C=C(\C)[C@H](OC(N)=O)[C@@H](OC)/C=C\C=C(/C)C(=O)NC(=CC1=O)C2=O |  |  | inactive |
| CO[C@H]1C[C@H](C)CC2=C(N3CCC3)C(=O)C=C(NC(=O)/C(C)=C/C=C\[C@H](OC)[C@@H](OC(N)=O)/C(C)=C/[C@H](C)/C1=N/O)C2=O | 1.1 µM |  | inactive |
| CNC1=C2C[C@@H](C)C[C@H](OC)[C@H](O)[C@@H](C)/C=C(\C)[C@H](OC(N)=O)[C@@H](OC)/C=C\C=C(/C)C(=O)NC(=CC1=O)C2=O |  | 18% |  |
| CO[C@H]1/C=C\C=C(/C)C(=O)N(Cc2ccccn2)C2=CC(=O)C(N)=C(C[C@@H](C)C[C@H](OC)[C@H](O)[C@@H](C)/C=C(\C)[C@@H]1OC(N)=O)C2=O | > 3.1 µM |  |  |
| CO[C@H]1/C=C\C=C(/C)C(=O)NC2=CC(=O)C(N3CCC3)=C(C[C@@H](C)C[C@H](OC)[C@H](O)[C@@H](C)/C=C(\C)[C@@H]1/N=C(/N)S)C2=O | 1.7 µM |  |  |
| CO[C@H]1/C=C\C=C(/C)C(=O)NC2=CC(=O)C(N3CCC3)=C(C[C@@H](C)C[C@H](OC)[C@H](O)[C@@H](C)/C=C(\C)[C@@H]1O)C2=O | 1.29 µM |  |  |
| C=CCNC1=C2C[C@@H](C)C[C@H](OC)[C@H](OC(=O)NS(=O)(=O)N3CN(C)C3)[C@@H](C)/C=C(\C)[C@H](OC(N)=O)[C@@H](OC)/C=C\C=C(/C)C(=O)NC(=CC1=O)C2=O | > 2.5 µM |  |  |
| CO[C@H]1/C=C\C=C(/C)C(=O)NC2=CC(=O)C(N3CCC3)=C(C[C@@H](C)C[C@H](OC)[C@H](O)[C@@H](C)/C=C(\C)[C@@H]1OC(=O)C(=O)O)C2=O | 1 µM |  |  |
| C=CCNC1=C2C[C@@H](C)C[C@H](OC)[C@H](OC(=O)NS(=O)(=O)N3CCC3)[C@@H](C)/C=C(\C)[C@H](OC(N)=O)[C@@H](OC)/C=C\C=C(/C)C(=O)NC(=CC1=O)C2=O | 0.8 µM |  |  |
| COc1ccccc1C(=O)CN1C(=O)/C(C)=C/C=C\[C@H](OC)[C@@H](OC(N)=O)/C(C)=C/[C@H](C)[C@@H](O)[C@@H](OC)C[C@H](C)CC2=C(N)C(=O)C=C1C2=O | 0.6 µM | 50% |  |
| CO[C@H]1/C=C\C=C(/C)C(=O)NC2=CC(=O)C(N)=C(C[C@@H](C)C[C@H](OC)[C@H](O)[C@@H](C)/C=C(\C)[C@@H]1O)C2=O | > 3.9 µM |  |  |
| CO[C@H]1/C=C\C=C(/C)C(=O)N(CC(C)=O)C2=CC(=O)C(N)=C(C[C@@H](C)C[C@H](OC)[C@H](O)[C@@H](C)/C=C(\C)[C@@H]1OC(N)=O)C2=O | 0.83 µM |  |  |
| C=CCNC1=C2C[C@@H](C)C[C@H](OC)[C@H](O)[C@@H](C)/C=C(\C)[C@H](OC(=O)CN)[C@@H](OC)/C=C\C=C(/C)C(=O)NC(=CC1=O)C2=O | > 3.3 µM |  |  |
| CO[C@H]1/C=C\C=C(/C)C(=O)NC2=CC(=O)C(NC3CC3)=C(C[C@@H](C)C[C@H](OC)[C@@H](F)[C@@H](C)/C=C(\C)[C@@H]1OC(N)=O)C2=O | 0.5 µM |  |  |
| CO[C@H]1/C=C\C=C(/C)C(=O)N(CC(=O)c2ccc(N=[N+]=[N-])cc2)C2=CC(=O)C(N3CCC3)=C(C[C@@H](C)C[C@H](OC)[C@H](O)[C@@H](C)/C=C(\C)[C@@H]1OC(N)=O)C2=O | 1.9 µM |  |  |
| COc1ccc(C(=O)CN2C(=O)/C(C)=C/C=C\[C@H](OC)[C@@H](OC(N)=O)/C(C)=C/[C@H](C)[C@@H](O)[C@@H](OC)C[C@H](C)CC3=C(N)C(=O)C=C2C3=O)cc1 | 1.2 µM |  |  |
| CO[C@H]1/C=C\C=C(/C)C(=O)NC2=CC(=O)C(N3CCC3)=C(C[C@@H](C)C[C@H](OC)[C@H](O)[C@@H](C)/C=C(\C)[C@@H]1NC(N)=O)C2=O | 2.6 µM |  |  |
| C=CCN[C@H]1[C@@H](OC)C[C@H](C)CC2=C(NC)C(=O)C=C(NC(=O)/C(C)=C/C=C\[C@H](OC)[C@@H](OC(N)=O)/C(C)=C/[C@@H]1C)C2=O | 1 µM |  |  |
| C=CCNC1=C2C[C@@H](C)C[C@H](OC)[C@@H](F)[C@@H](C)/C=C(\C)[C@H](OC(N)=O)[C@@H](OC)CC/C=C(\C)C(=O)NC(=CC1=O)C2=O | 1.2 µM |  | inactive |
| CO[C@H]1/C=C\C=C(/C)C(=O)NC2=CC(=O)C(N3CCC3)=C(C[C@@H](C)C[C@H](OC)[C@H](O)[C@@H](C)/C=C(\C)[C@@H]1OC(N)=O)C2=O |  | 61% |  |
| C=CCNC1=C2C[C@@H](C)C[C@H](OC)[C@H](O)[C@@H](C)/C=C(\C)[C@H](OC(=O)NCC)[C@@H](OC)/C=C\C=C(/C)C(=O)NC(=CC1=O)C2=O | > 3.3 µM |  |  |

The next lines start with results.

| IC50 [1] | Structure (SMILES) | Inhibition [2] | inhibition [3] |
| --- | --- | --- | --- |
| 0.14 µM | CO[C@H]1/C=C\C=C(/C)C(=O)N(CC(=O)c2ccc(N=[N+]=[N-])c(I)c2)C2=CC(=O)C(N)=C(C[C@@H](C)C[C@H](OC)[C@H](O)[C@@H](C)/C=C(\C)[C@@H]1OC(N)=O)C2=O |  |  |
| 0.034 µM | CNC1=C2C[C@@H](C)C[C@H](OC)C(=O)[C@@H](C)/C=C(\C)[C@H](OC(N)=O)[C@@H](OC)/C=C\C=C(/C)C(=O)NC(=CC1=O)C2=O |  | inactive |
| 0.26 µM | C=CCNC1=C2C[C@@H](C)C[C@H](OC)[C@@H](F)[C@@H](C)/C=C(\C)[C@H](OC(N)=O)[C@@H](OC)/C=C\C=C(/C)C(=O)NC(=CC1=O)C2=O | 50% |  |
| 0.27 µM | CO[C@H]1C[C@H](C)CC2=C(NC(C)C)C(=O)C=C(NC(=O)/C(C)=C/C=C\[C@H](OC)[C@@H](OC(N)=O)/C(C)=C/[C@H](C)/C1=N/O)C2=O |  |  |
| 0.2 µM | COc1ccccc1C(=O)CN1C(=O)/C(C)=C/CC[C@H](OC)[C@@H](OC(N)=O)/C(C)=C/[C@H](C)[C@@H](O)[C@@H](OC)C[C@H](C)CC2=C(N)C(=O)C=C1C2=O |  |  |
| 0.08 µM | CO[C@H]1/C=C\C=C(/C)C(=O)N(CC(=O)c2ccc(Cl)c(Cl)c2)C2=CC(=O)C(N)=C(C[C@@H](C)C[C@H](OC)[C@H](O)[C@@H](C)/C=C(\C)[C@@H]1OC(N)=O)C2=O |  | inactive |
| 0.17 µM | CO[C@H]1/C=C\C=C(/C)C(=O)NC2=CC(=O)C(N3CCC3)=C(C[C@@H](C)C[C@H](OC)[C@@H](F)[C@@H](C)/C=C(\C)[C@@H]1OC(N)=O)C2=O |  | inactive |
| 0.037 µM | CO[C@H]1C[C@H](C)CC2=C(N)C(=O)C=C(NC(=O)/C(C)=C/CC[C@H](OC)[C@@H](OC(N)=O)/C(C)=C/[C@H](C)[C@H]1O)C2=O | 45% |  |
| 0.2 µM | CO[C@H]1/C=C\C=C(/C)C(=O)N(CC(=O)c2ccc3ccccc3c2)C2=CC(=O)C(N)=C(C[C@@H](C)C[C@H](OC)[C@H](O)[C@@H](C)/C=C(\C)[C@@H]1OC(N)=O)C2=O |  | inactive |
| 0.14 µM | CO[C@H]1/C=C\C=C(/C)C(=O)NC2=CC(=O)C(N3CCC3)=C(C[C@@H](C)C[C@H](OC)[C@H](OC(=O)NS(=O)(=O)NC(C)C)[C@@H](C)/C=C(\C)[C@@H]1OC(N)=O)C2=O |  | inactive |
| 0.05 µM | CO[C@H]1/C=C\C=C(/C)C(=O)NC2=CC(=O)C(N3CCC3)=C(C[C@@H](C)C[C@H](OC)[C@H](OC(N)=O)[C@@H](C)/C=C(\C)[C@@H]1OC(N)=O)C2=O |  | inactive |
| 0.034 µM | CO[C@H]1C[C@H](C)CC2=C(N3CCC3)C(=O)C=C(NC(=O)/C(C)=C/C=C\[C@H](OC)[C@@H](OC(N)=O)/C(C)=C/[C@H](C)C1=O)C2=O |  | inactive |
| 0.09 µM | CO[C@H]1/C=C\C=C(/C)C(=O)N(CC(=O)c2ccc([N+](=O)[O-])cc2)C2=CC(=O)C(N)=C(C[C@@H](C)C[C@H](OC)[C@H](O)[C@@H](C)/C=C(\C)[C@@H]1OC(N)=O)C2=O |  |  |
| 0.22 µM | C=CCNC1=C2C[C@@H](C)C[C@H](OC)C(=O)[C@@H](C)/C=C(\C)[C@H](OC(N)=O)[C@@H](OC)/C=C\C=C(/C)C(=O)NC(=CC1=O)C2=O |  |  |
| 0.07 µM | CO[C@H]1/C=C\C=C(/C)C(=O)N(CC(=O)c2cccc3ccccc23)C2=CC(=O)C(N)=C(C[C@@H](C)C[C@H](OC)[C@H](O)[C@@H](C)/C=C(\C)[C@@H]1OC(N)=O)C2=O |  | inactive |
| 0.04 µM | CO[C@H]1C[C@H](C)CC2=C(N3CCC3)C(=O)C=C(NC(=O)/C(C)=C/CC[C@H](OC)[C@@H](OC(N)=O)/C(C)=C/[C@H](C)[C@@H]1F)C2=O |  | inactive |
| 0.23 µM | CO[C@H]1/C=C\C=C(/C)C(=O)N(CC(=O)c2ccc(N=[N+]=[N-])cc2)C2=CC(=O)C(N)=C(C[C@@H](C)C[C@H](OC)[C@H](O)[C@@H](C)/C=C(\C)[C@@H]1OC(N)=O)C2=O |  |  |
| 0.19 µM | CO[C@H]1/C=C\C=C(/C)C(=O)NC2=CC(=O)C(N3CCC3)=C(C[C@@H](C)C[C@H](OC)[C@H](OC(=O)NS(=O)(=O)N3CCN(C)CC3)[C@@H](C)/C=C(\C)[C@@H]1OC(N)=O)C2=O |  | inactive |
